Measured values as given in ChEMBL document CHEMBL1140910, “Fluorinated benzyloxyphenyl piperidine-4-carboxamides with dual function against thrombosis: inhibitors of factor Xa and platelet aggregation” (J Med Chem, 2009).
pIC50, pKi: −log10 of the molar value. The source made the active and inactive calls. The rule behind the calls is not given here.

Key:
Prothrombin (Bos taurus) = Prothrombin (Bos taurus) (UniProt P00735); test: Inhibition of bovine factor 2a at 250 uM by amydolitic assay
In short: (§1)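 Bovine thrombin (0.41 U/mL) in 10 mM Tris pH 8 with 0.15 M NaCl and 0.1% PEG 6000, compound (final 10 nM–0.25 mM, ≤2% DMSO) for 30 min at 25 °C, then 0.050 mM S-2238.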

Platelet [1] = test: Inhibition of epinephrine-induced platelet aggregation in human platelet rich plasma; assay type: functional
In short: (§2)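 Citrated human venous blood spun 800 rpm 15 min at 21 °C for PRP, platelets adjusted to 230000 µL-1 with PPP. PRP preincubated with compound (final 10 µM–1 mM, 0.5% DMSO) 5 min at 37 °C with stirring, then 10 µM final ADP or epinephrine. Turbidimetric (Born) transmittance at 640 nm over 5 min. IC50 from sigmoid fit, ≥3 determinations in duplicate, mean ± SEM.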

Coagulation factor X [2] = biological target: T1, Coagulation factor X (Homo sapiens, UniProt P00742); test: Inhibition of human factor 10a at 250 uM by amydolitic assay
In short: (§3)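 Human factor Xa (2 nM) in 10 mM Tris pH 8, 0.15 M NaCl, 0.1% PEG 6000, preincubated 30 min at 25 °C with compound (final 10 nM–0.25 mM, ≤2% DMSO). Started with 0.04 mM S-2765; p-nitroanilide release at 405 nm for 5 min, 25 °C. Initial velocities give IC50 (≥3 determinations), Ki by Cheng-Prusoff.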

Platelet [3] = test: Inhibition of ADP-induced platelet aggregation in human platelet rich plasma; assay type: functional; in short: as §2
Coagulation factor X [4] = biological target: T1, Coagulation factor X; test: Inhibition of human factor 10a by amydolitic assay; in short: as §3
Prothrombin = Prothrombin (Bos taurus, UniProt P00735); test: Inhibition of bovine factor 2a by amydolitic assay; in short: as §1
Bos taurus = species on record: Bos taurus; test: Inhibition of bovine alpha-chymotrypsin at 250 uM by amydolitic assay
In short: (§4)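 Bovine α-chymotrypsin (0.4 µg/mL) in 50 mM Tris pH 7.5 with 50 mM CaCl2, incubated with compound (final 10 nM–0.25 mM) or DMSO 10 min at 25 °C. Substrate 0.185 mM N-succinyl-Ala-Ala-Pro-Phe-p-nitroanilide added; 405 nm read 5 min at 25 °C. Initial-rate IC50 (≥3 determinations) converted to Ki by Cheng-Prusoff.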

Plasma [5] = test: Anticoagulant activity in human plasma assessed as concentration required to double the activated partial thromboplastin time; assay type: functional
In short: (§5)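 Pooled lyophilized human plasma with aPTT reagent and 0.025 mol/L CaCl2; inhibitor or solvent at increasing concentrations incubated with plasma 3 min at 37 °C. Clotting time read on a coagulometer against control plasma, triplicate measurements; concentration giving 2-fold aPTT prolongation calculated from concentration-response curves.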

[6] = Inhibition of bovine alpha-chymotrypsin by amydolitic assay; set-up: species or system Bos taurus; in short: as §4
Plasma [7] = test: Anticoagulant activity in human plasma assessed as effect on double the activated partial thromboplastin time upto 1 mM; assay type: functional, cell-free; in short: as §5

T1 sequence (P00742 41-179 limits assumed): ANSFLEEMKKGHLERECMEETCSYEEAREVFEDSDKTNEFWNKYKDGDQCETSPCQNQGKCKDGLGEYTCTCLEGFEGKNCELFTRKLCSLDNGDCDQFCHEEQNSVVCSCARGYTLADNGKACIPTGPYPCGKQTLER
T1 sequence (P00742 235-488 limits assumed): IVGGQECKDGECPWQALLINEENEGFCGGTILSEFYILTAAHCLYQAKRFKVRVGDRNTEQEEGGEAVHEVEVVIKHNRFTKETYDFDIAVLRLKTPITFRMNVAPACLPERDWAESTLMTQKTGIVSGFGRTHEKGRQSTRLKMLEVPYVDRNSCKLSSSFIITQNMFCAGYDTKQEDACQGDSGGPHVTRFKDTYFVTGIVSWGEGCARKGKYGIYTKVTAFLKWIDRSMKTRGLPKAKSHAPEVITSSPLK

Compound	inhibition (Prothrombin (Bos taurus)) [%]	pIC50 (Platelet [1])	inhibition (Coagulation factor X [2]) [%]	pIC50 (Platelet [3])	pKi (Coagulation factor X [4])	pKi (Prothrombin)	inhibition (Bos taurus) [%]	pKi [6]	2PT (Plasma [5]) [µM]	Activity (Plasma [7])
N=C(N)N1CCCC(C(=O)Nc2cccc(OCc3ccc(F)cc3)c2)C1 (centres undefined)				3.56	4.24	3.80				
O=C(Nc1cccc(OCc2ccc(-c3cccc(F)c3)cc2)c1)C1CCNCC1	< 30	4.84		4.46	6.75			4.51	205	
CCCCCCOc1cccc(NC(=O)C2CCCNC2)c1 (centres undefined)	< 30		< 30	3.95						
COc1ccc(NC(=O)C2CCCNC2)cc1 (centres undefined)				3.01						
O=C(Nc1cccc(OCc2ccc(-c3cc(F)ccc3F)cc2)c1)C1CCNCC1	< 30				5.90		< 30			
O=C(Nc1ccc(OCc2ccc(F)cc2)cc1)C1CCCNC1 (centres undefined)	< 30	4.05	< 30	3.94						
O=C(Nc1cccc(OCc2ccc(-c3c(F)cccc3F)cc2)c1)C1CCNCC1	< 30				5.84		< 30			
O=C(Nc1cccc(OCc2ccc(-c3ccccc3)cc2)c1)C1CCNCC1	< 30	4.27		3.95	6.00					
O=C(Nc1ccc(OCc2ccc(F)cc2)cc1)C1CCNCC1	< 30	4.03	< 30	3.92						
O=C(Nc1ccc(OCc2ccc(-c3ccccc3)cc2)cc1)C1CCNCC1	< 30			3.87	3.90					
O=C(Nc1cccc(OCc2ccccc2)c1)C1CCNCC1	< 30		< 30	3.64						inactive
N=C(N)N1CCC(C(=O)Nc2cccc(OCc3ccc(-c4ccccc4)cc3)c2)CC1		3.61		3.40	5.28	4.39				

Further lines, with some results ahead:

inhibition (Prothrombin (Bos taurus)) [%]	pIC50 (Platelet [1])	inhibition (Coagulation factor X [2]) [%]	pIC50 (Platelet [3])	pKi (Coagulation factor X [4])	pKi (Prothrombin)	inhibition (Bos taurus) [%]	pKi [6]	Compound	2PT (Plasma [5]) [µM]	Activity (Plasma [7])
< 30	4.37	< 30	4.07					CCCCCCOc1ccc(NC(=O)C2CCCNC2)cc1 (centres undefined)		
< 30	4.15		3.99	3.59				O=C(Nc1cccc(OCc2ccc(F)cc2)c1)C1CCCNC1 (centres undefined)		
< 30		< 30	3.90					O=C(Nc1ccc(OCc2ccc(-c3ccccc3)cc2)cc1)C1CCCNC1 (centres undefined)		
< 30			4.12	6.18		< 30		O=C(Nc1cccc(OCc2ccc(-c3cc(F)c(F)c(F)c3)cc2)c1)C1CCNCC1		
< 30	4.72		4.46	5.41		< 30		O=C(Nc1cccc(OCc2ccc(-c3ccc(F)cc3)cc2)c1)C1CCNCC1		
			3.11	4.47	4.68			N=C(N)N1CCC(C(=O)Nc2cccc(OCc3ccc(F)cc3)c2)CC1		
< 30	4.06		3.82	5.60				O=C(Nc1cccc(OCc2ccc(-c3ccccc3)cc2)c1)C1CCCNC1 (centres undefined)		
< 30			4.20	6.12		< 30		O=C(Nc1cccc(OCc2ccc(-c3ccccc3F)cc2)c1)C1CCNCC1		
< 30			4.18	7.24		< 30		O=C(Nc1cccc(OCc2ccc(-c3ccc(C(F)(F)F)cc3)cc2)c1)C1CCNCC1	140	
				5.02	4.57	< 30		O=C(Nc1cccc(OCc2ccc(-c3c(F)cc(F)cc3F)cc2)c1)C1CCNCC1		
			< 3.00	5.70	4.50			N=C(N)N1CCCC(C(=O)Nc2cccc(OCc3ccc(-c4ccccc4)cc3)c2)C1 (centres undefined)		
			4.01	6.29	4.27	< 30		O=C(Nc1cccc(OCc2ccc(-c3ccc(F)cc3F)cc2)c1)C1CCNCC1		
< 30	4.77		4.56	6.89			4.22	O=C(Nc1cccc(OCc2ccc(-c3cc(F)cc(F)c3)cc2)c1)C1CCNCC1	190	
< 30				6.26			4.22	O=C(Nc1cccc(OCc2ccc(-c3cccc(F)c3F)cc2)c1)C1CCNCC1		
< 30		< 30	3.89					O=C(Nc1cccc(OCc2ccccc2)c1)C1CCCNC1 (centres undefined)		
< 30	4.44	< 30	4.17					O=C(Nc1cccc(OCc2ccc(F)cc2)c1)C1CCNCC1		
